Calls of active or inactive are those of the source. The rule behind the calls is not given here.

Experiment [1] deals with T1, TCP pilus virulence regulatory protein (Vibrio cholerae serotype O1 (strain ATCC 39541 / Classical Ogawa 395 /O395)) (UniProt A5F384).
T1 sequence (whole entry): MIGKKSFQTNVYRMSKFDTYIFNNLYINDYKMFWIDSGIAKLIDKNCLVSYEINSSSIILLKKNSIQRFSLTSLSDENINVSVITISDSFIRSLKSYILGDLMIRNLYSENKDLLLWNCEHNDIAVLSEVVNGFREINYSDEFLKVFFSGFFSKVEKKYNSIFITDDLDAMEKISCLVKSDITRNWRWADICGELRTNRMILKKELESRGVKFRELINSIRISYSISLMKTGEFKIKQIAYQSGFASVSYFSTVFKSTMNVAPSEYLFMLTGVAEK
Nature of the experiment: Inhibition of Vibrio cholerae wild type ToxT-mediated transcription of ctx promoter at 50 uM.

Experiment [2] has as its target T1, TCP pilus virulence regulatory protein (Vibrio cholerae serotype O1 (strain ATCC 39541 / Classical Ogawa 395 /O395)). Nature of the experiment: Inhibition of Vibrio cholerae wild type ToxT N-terminal domain dimerization expressed in Escherichia coli assessed as beta-galatosidase reporter gene expression at 20 uM by bacterial two-hybrid system. The method in brief:
(§1)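 Bacterial two-hybrid: identical toxT N-terminal segments fused to Zif (pACTrAp-Zif) and ω (pBRGpω) and co-transformed into E. coli KDZif1ZΔtolC. Cultures grown overnight with or without 10 μM IPTG and virstatin (10–50 μM), then subcultured into the same conditions. lacZ reporter activity measured by β-galactosidase assay in triplicate; a representative experiment is reported.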

For experiment [3] the target is unchanged. In words: Inhibition of ToxT-mediated transcriptional activation of aldA promoter in Vibrio cholerae O395deltalacZ assessed as beta-galactosidase expression at 100 uM relative to control. Also on record: scale not given: the % may be the effect or the level left.
Experiment [4] has the same target. In words: Inhibition of Vibrio cholerae wild type ToxT N-terminal domain dimerization expressed in Escherichia coli assessed as beta-galatosidase reporter gene expression at 50 uM by bacterial two-hybrid system. In outline:
as §1

Experiment [5] relates to Vibrio cholerae. Nature of the experiment: Inhibition of Vibrio cholerae ToxT L113P mutant N-terminal domain dimerization expressed in Escherichia coli assessed as beta-galatosidase reporter gene expression at 10 uM by bacterial two-hybrid system. In outline: as §1
For experiment [6], the target named is T1, TCP pilus virulence regulatory protein (Vibrio cholerae serotype O1 (strain ATCC 39541 / Classical Ogawa 395 /O395)). Nature of the experiment: Inhibition of ToxT-mediated transcriptional activation of acfA promoter in Vibrio cholerae O395deltalacZ assessed as beta-galactosidase expression at 100 uM relative to control. Also on record: scale not given: the % may be the effect or the level left.

Experiment [7] has the same target. Nature of the experiment: Inhibition of ToxT-mediated transcriptional activation of acfD promoter in Vibrio cholerae O395deltalacZ assessed as beta-galactosidase expression at 100 uM relative to control. Also on record: scale not given: the % may be the effect or the level left.
Experiment [8] shares this target. Nature of the experiment: Inhibition of ToxT-mediated transcriptional activation of ctxAB promoter in Vibrio cholerae O395deltalacZ assessed as beta-galactosidase expression at 100 uM relative to control. Also on record: scale not given: the % may be the effect or the level left.
Experiment [9] has the same target. Nature of the experiment: Inhibition of maltose binding protein-fused Vibrio cholerae ToxT monomer by gel filtration method.
The target is the same in experiment [10]. Nature of the experiment: Inhibition of Vibrio cholerae wild type ToxT N-terminal domain dimerization expressed in Escherichia coli assessed as beta-galatosidase reporter gene expression at 10 uM by bacterial two-hybrid system. In outline: as §1
The test system of experiment [11] is Vibrio cholerae. Nature of the experiment: Inhibition of maltose binding protein-fused Vibrio cholerae ToxT L113P mutant monomer by gel filtration method.
Experiment [12] deals with T1, TCP pilus virulence regulatory protein (Vibrio cholerae serotype O1 (strain ATCC 39541 / Classical Ogawa 395 /O395)). In words: Inhibition of Vibrio cholerae wild type ToxT N-terminal domain dimerization expressed in Escherichia coli assessed as beta-galatosidase reporter gene expression at 35 uM by bacterial two-hybrid system. The method in brief: as §1
For experiment [13] the target is unchanged. Nature of the experiment: Inhibition of ToxT-mediated transcriptional activation of tagA promoter in Vibrio cholerae O395deltalacZ assessed as beta-galactosidase expression at 100 uM relative to control. Also on record: scale not given: the % may be the effect or the level left.
For experiment [14] the target is unchanged. In words: Inhibition of ToxT-mediated transcriptional activation of tcpA promoter in Vibrio cholerae O395deltalacZ assessed as beta-galactosidase expression at 100 uM relative to control. Also on record: scale not given: the % may be the effect or the level left.
For experiment [15] the target is unchanged. In words: Inhibition of ToxT-mediated transcriptional activation of tcpI promoter in Vibrio cholerae O395deltalacZ assessed as beta-galactosidase expression at 100 uM relative to control. Also on record: scale not given: the % may be the effect or the level left.

Consider `COC(=O)CCCN1C(=O)c2cccc3cccc(c23)C1=O`, for which the outcome in [1] was Active.
Take `O=C(O)CCCN1C(=O)c2cccc3cccc(c23)C1=O`: the result in experiment [1], in experiment [2], in experiment [4], in experiment [9], in experiment [10] and in experiment [12] was Active. The Activity was 15% in experiment [3]; 15% in experiment [6]; 3% in [7]; 3% in experiment [8]; 3% in [13]; 3% in experiment [14]. Further, in [15], the Activity amounted to 15%. For the same compound, the outcome in experiment [5] and in experiment [11] was inactive.
As to `O=C(O)CCN1C(=O)c2cccc3cccc(c23)C1=O`, in experiment [1], the result was Active.
`O=C(O)C1CCCC(N2C(=O)c3cccc4cccc(c34)C2=O)C1` (centres undefined): in experiment [1], the result was Active.
Consider `O=C(O)CN1C(=O)c2cccc3cccc(c23)C1=O`, for which, in experiment [1], the result was Active.

The record behind these values is ChEMBL document CHEMBL1147057, “Virstatin inhibits dimerization of the transcriptional activator ToxT” (Proc Natl Acad Sci U S A, 2007).
